Converted amounts (≈) assume the structure as drawn. The source made the active and inactive calls. The calls are words filed in the database; no cut-off is given here.
Key:
Leishmania donovani [1] = test: Antileishmanial activity against Leishmania donovani […] in human THP1 cells by intramacrophage assay; assay type: functional, organism-based; conditions: Leishmania donovani, THP-1
[2] = Intrinsic clearance in CD1 mouse liver microsomes at 0.5 uM after 3 to 30 mins in presence of NADPH by UPLC-MS/MS analysis; assay type: ADME, Microsome
Method in brief: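 0.5 μM compound with female CD1 mouse or human liver microsomes, started with excess NADPH in 50 mM potassium phosphate pH 7.4. Aliquots at 0, 3, 6, 9, 15 and 30 min quenched in acetonitrile with internal standard. UPLC-MS/MS; rate constant from exponential decay of compound/IS ratio. Verapamil as positive control.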

[3] = Kinetic aqueous solubility of the compound in phosphate buffer at pH 7.4 by CLND assay; assay type: physicochemical; conditions: phosphate buffer, read-out: Kinetic_solubility
Method in brief: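 From 10 mM DMSO stock diluted 1:20 into pH 7.4 PBS, equilibrated 1 h at RT, filtered. Filtrate quantified by calibrated flow-injection CLND. Dynamic range 1–500 μM.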

[4] = Solubility of compound in fasted simulated intestinal fluid at 1 mg after 4 hrs by HPLC-UV analysis; assay type: physicochemical; conditions: fasted simulated intestinal fluid
Method in brief: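 1 mg solid shaken in 1 mL FaSSIF (3 mM sodium taurocholate, 0.75 mM lecithin, phosphate buffer pH 6.5) at 900 rpm for 4 h at room temperature, then filtered. Supernatant quantified by HPLC-UV against single-point DMSO calibration. Range 1–1000 μg/mL.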

[5] = Dissociation constant, pKa of the compound by UV-spectroscopy; assay type: physicochemical
Method in brief: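 Sirius T3 acid–base titration with UV read-out: 5 μL of 10 mM sample, absorbance over 54 pH values in about 5 min. Methanol cosolvent with Yasuda–Shedlovsky extrapolation used when precipitation occurred.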

Leishmania donovani [6] = test: Antileishmanial activity against Leishmania donovani LV9 amastigotes infected in BALB/c mouse assessed as suppression of parasite load within liver at 25 mg/kg, po administered bid for 10 days relative to control; assay type: functional
Method in brief: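 Female BALB/c mice, 5 per group, infected i.v. with about 2×10^7 L. donovani LV9 amastigotes harvested from infected hamster spleen. Oral dosing starts day 7 post-infection, in 0.5% HPMC/0.4% Tween 80/0.5% benzyl alcohol, or 10% DMSO/60% PEG400/30% water for the 5-day 50 mg/kg regimen. Dosing solutions made fresh daily. Killed day 14 (5-day) or 19 (10-day). Liver smears give LDU (amastigotes/500 nucleated cells × organ weight). Mean LDU compared with vehicle control gives % suppression.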

Cytochrome P450 3A4 = Cytochrome P450 3A4 (Homo sapiens, UniProt P08684); test: Inhibition of CYP3A4 in human liver microsomes using midazolam as substrate preincubated for 20 mins followed by substrate addition and measured after 5 mins by LC-MS/MS analysis; assay type: ADME
Cytochrome P450 3A4, sequence (P08684 whole entry): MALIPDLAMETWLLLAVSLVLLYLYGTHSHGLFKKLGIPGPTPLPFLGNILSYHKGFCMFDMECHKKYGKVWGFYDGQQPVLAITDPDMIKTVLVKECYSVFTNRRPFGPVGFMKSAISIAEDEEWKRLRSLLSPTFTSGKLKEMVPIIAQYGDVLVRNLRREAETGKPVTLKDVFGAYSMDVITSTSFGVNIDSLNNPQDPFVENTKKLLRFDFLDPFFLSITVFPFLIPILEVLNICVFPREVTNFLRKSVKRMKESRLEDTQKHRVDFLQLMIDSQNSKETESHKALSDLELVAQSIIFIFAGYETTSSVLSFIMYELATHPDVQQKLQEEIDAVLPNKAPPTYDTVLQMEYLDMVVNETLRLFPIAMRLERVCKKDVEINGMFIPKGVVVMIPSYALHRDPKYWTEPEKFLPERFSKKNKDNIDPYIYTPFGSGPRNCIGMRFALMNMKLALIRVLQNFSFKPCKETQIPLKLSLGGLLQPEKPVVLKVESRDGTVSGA
Method in brief: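 Pooled human liver microsomes (final 0.1 mg/mL) with midazolam marker substrate, monitoring CYP3A4-specific metabolite. Test compound at eight concentrations, 0.1–100 μM, final organic ≤0.5%. Preincubated at 37 °C for 20 min, then substrate or cofactor added and incubated 5 min at 37 °C. Stopped with ice-cold acetonitrile; LC-MS/MS read-out gives pIC50.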

[7] = Mutagenicity in Salmonella typhimurium at 1500 ug/plate by Ames test; assay type: toxicity; conditions: salmonella enterica subsp. enterica serovar typhimurium
Lymphoma cell line = test: Clastogenicity in mouse Lymphoma cells at 5 ug/ml; assay type: toxicity, cell-based
[8] = target: Voltage-gated inwardly rectifying potassium channel KCNH2 (Homo sapiens, UniProt Q12809); test: Inhibition of human ERG by patch clamp assay
Voltage-gated inwardly rectifying potassium channel KCNH2, sequence (Q12809 whole entry): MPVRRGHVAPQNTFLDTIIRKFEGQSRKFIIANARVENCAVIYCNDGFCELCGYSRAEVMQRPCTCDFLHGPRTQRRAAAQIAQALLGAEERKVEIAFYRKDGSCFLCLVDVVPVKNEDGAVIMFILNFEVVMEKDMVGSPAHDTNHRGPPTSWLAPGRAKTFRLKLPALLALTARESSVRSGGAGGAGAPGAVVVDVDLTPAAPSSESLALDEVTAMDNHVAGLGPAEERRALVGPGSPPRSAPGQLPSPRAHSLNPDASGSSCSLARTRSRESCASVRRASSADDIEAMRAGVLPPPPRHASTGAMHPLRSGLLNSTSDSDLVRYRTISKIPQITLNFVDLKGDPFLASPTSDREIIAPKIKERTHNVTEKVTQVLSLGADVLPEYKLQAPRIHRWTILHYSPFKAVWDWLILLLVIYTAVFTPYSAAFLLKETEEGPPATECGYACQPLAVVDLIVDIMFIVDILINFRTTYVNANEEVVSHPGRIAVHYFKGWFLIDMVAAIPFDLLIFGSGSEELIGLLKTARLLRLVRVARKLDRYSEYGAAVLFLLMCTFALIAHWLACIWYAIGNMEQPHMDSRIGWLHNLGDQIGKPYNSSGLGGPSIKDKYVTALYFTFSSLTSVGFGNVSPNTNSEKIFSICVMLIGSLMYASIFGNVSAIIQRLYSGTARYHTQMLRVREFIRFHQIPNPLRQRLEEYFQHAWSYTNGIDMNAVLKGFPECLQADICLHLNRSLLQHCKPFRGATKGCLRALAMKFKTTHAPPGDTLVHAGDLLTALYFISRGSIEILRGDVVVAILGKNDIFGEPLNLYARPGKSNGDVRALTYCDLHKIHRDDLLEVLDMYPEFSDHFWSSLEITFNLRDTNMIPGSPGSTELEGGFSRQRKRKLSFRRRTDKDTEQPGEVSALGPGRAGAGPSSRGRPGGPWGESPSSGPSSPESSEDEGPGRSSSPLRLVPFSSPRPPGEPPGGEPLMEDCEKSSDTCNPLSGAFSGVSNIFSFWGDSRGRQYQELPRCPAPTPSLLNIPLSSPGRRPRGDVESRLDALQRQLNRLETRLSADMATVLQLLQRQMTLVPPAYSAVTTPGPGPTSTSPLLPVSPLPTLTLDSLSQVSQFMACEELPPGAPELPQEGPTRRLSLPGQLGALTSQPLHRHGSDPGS

[9] = Toxicity in Crl:WI(Han) rat at 100 to 1000 mg/kg/day, po via gavage for 7 days; assay type: organism-based; conditions: in vivo, 168 h
Method in brief: (§1)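 Male Crl:WI(Han) rats received compound by oral gavage in a 7-day repeat-dose study at 100, 300 and 1000 mg/kg/day. Endpoints were in-life clinical signs (food consumption, body weight, piloerection), macroscopic observations, histopathology, clinical pathology and liver gene expression profiling.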

[10] = Toxicity in Crl:WI(Han) rat assessed as reduction in food consumption at 1000 mg/kg/day, po via gavage for 7 days; assay type: organism-based; conditions: in vivo, 168 h; method in brief: as §1
[11] = Toxicity in Crl:WI(Han) rat assessed as piloerection at 1000 mg/kg/day, po via gavage for 7 days; assay type: organism-based; conditions: in vivo, 168 h; method in brief: as §1
[12] = Toxicity in Crl:WI(Han) rat assessed as irregular breathing at 1000 mg/kg/day, po via gavage for 7 days; assay type: organism-based; conditions: in vivo, 168 h
Method in brief: (§2)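 Male Crl:WI(Han) rats given oral gavage daily for 7 days at 100, 300 and 1000 mg/kg/day. Clinical signs, macroscopic findings, clinical pathology versus controls, and a liver gene expression panel for hepatic toxicity mechanisms.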

[13] = Toxicity in Crl:WI(Han) rat assessed as multiple organ changes at 1000 mg/kg/day, po via gavage for 7 days by histological analysis; assay type: organism-based; conditions: in vivo, 168 h; method in brief: as §1
[14] = Toxicity in Crl:WI(Han) rat assessed as pancreas vacuolation at 300 mg/kg/day, po via gavage for 7 days by histological analysis; assay type: organism-based; conditions: in vivo, 168 h; method in brief: as §1
[15] = Toxicity in Crl:WI(Han) rat assessed as kidney vacuolation at 300 mg/kg/day, po via gavage for 7 days by histological analysis; assay type: organism-based; conditions: in vivo, 168 h; method in brief: as §1
[16] = Toxicity in rabbit cardiac ventricular wedge assessed as QT shortening at 10 uM relative to control; assay type: tissue-based, Oryctolagus cuniculus, Cardiac ventricle
[17] = Cardiotoxicity in Crl:WI(Han) rat up to 600 mg/kg, po via gavage; assay type: toxicity, organism-based; conditions: in vivo
[18] = Therapeutic index, ratio of fCmax in conscious unrestrained telemetered Crl:WI(Han) rat at 300 mg/kg/day, po via gavage for 7 days measured on day 1 to fCmax in Leishmania donovani LV9 amastigotes infected BALB/c mouse at 25 mg/kg, po administered bid for 10 days measured on day 1; assay type: organism-based; conditions: in vivo, read-out: TI
Method in brief: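 Index = free Cmax on day 1 of the rat cardiovascular study / free Cmax on day 1 of the mouse efficacy model. Rat arm: conscious, unrestrained, telemetered male CRL:WI(Han) rats given a single oral dose (up to 1000 mg/kg). Mouse arm: female BALB/c infected i.v. with L. donovani LV9 amastigotes, dosed orally twice daily from day 7 post-infection in 0.5% HPMC, 0.4% Tween 80, 0.5% benzyl alcohol.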

[19] = target: Cyclin-dependent kinase 2 (Homo sapiens) (UniProt P24941); test: Inhibition of human CDK2 by kinobeads-based assay
[20] = Toxicity in Crl:WI(Han) rat assessed as drug tolerability dose at 100 to 1000 mg/kg/day, po via gavage for 7 days; assay type: organism-based; conditions: in vivo, read-out: Activity
Method in brief: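 Male Crl:WI(Han) rats dosed by oral gavage once daily in a 7-day repeat-dose study at 100, 300 and 1000 mg/kg/day. Tolerated doses judged from in-life and clinical signs, macroscopic observations, histopathology, clinical pathology and liver gene expression profiling versus controls.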

[21] = Ratio of AUC (0 to 24 hrs) in conscious unrestrained telemetered Crl:WI(Han) rat at 300 mg/kg/day, po via gavage for 7 days measured on day 7 to AUC (0 to 24 hrs) in Leishmania donovani LV9 amastigotes infected BALB/c mouse at 25 mg/kg, po administered bid for 10 days measured on day 10; assay type: ADME, organism-based; conditions: in vivo, read-out: TI
Method in brief: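 Index = AUC0–24 on day 7 of the rat study / AUC0–24 on day 10 of the mouse efficacy model. Rat arm: male Crl:WI(Han) rats, oral gavage once daily for 7 days at 100, 300 or 1000 mg/kg/day. Mouse arm: female BALB/c infected i.v. with ~2×10^7 L. donovani LV9 amastigotes, dosed orally twice daily for 10 days from day 7 post-infection in 0.5% HPMC, 0.4% Tween 80, 0.5% benzyl alcohol.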

[22] = Toxicity in Crl:WI(Han) rat assessed as stomach distension at 100 to 1000 mg/kg/day, po via gavage for 7 days; assay type: organism-based; conditions: in vivo, 168 h; method in brief: as §1
CYP1A1 = test: Toxicity in Crl:WI(Han) rat assessed as increase in CYP1A1 gene expression in liver at 100 to 1000 mg/kg/day, po via gavage for 7 days; assay type: organism-based; conditions: Crl:WI(Han), liver, read-out: FC; method in brief: as §2
[23] = Toxicity in Crl:WI(Han) rat assessed as effect on liver gene expression in liver at 100 to 1000 mg/kg/day, po via gavage for 7 days; assay type: organism-based; conditions: in vivo, 168 h; method in brief: as §2

COc1ccccc1-c1n[nH]c2nc(N[C@H]3CC[C@H](NS(=O)(=O)CCC(F)(F)F)CC3)nc(OC)c12
EC50 (Leishmania donovani [1]): 0.398 µM | CLH [2]: 1.1 mL/min/g | solubility kinetic [3]: 68 µM (≈ 35.9 µg/mL) | solubility at 4 h [4]: 25 to 130 µg/mL (≈ 47.3 to 246 µM) | pKa [5]: 4.1 | Activity (Leishmania donovani [6]): >95% | IC50 (Cytochrome P450 3A4): 6.31 µM | Activity [7]: Non-Toxic | Activity (Lymphoma cell line): Non-Toxic | IC50 [8]: 17.5 µM | Activity [9]: Toxic | Activity [10]: Toxic | Activity [11]: Toxic | Activity [12]: Toxic | Activity [13]: Toxic | Activity [14]: Toxic | Activity [15]: Toxic | Activity [16]: 11.3% | Activity [17]: Non-Toxic | selectivity ratio [18]: 12 | inhibition [19]: Active | MTD at 168 h [20]: 100 to 300 mg/kg | selectivity ratio [21]: 19 | Activity [22]: Toxic | fold induction at 168 h (CYP1A1): 43 | Activity [23]: Non-Toxic

From ChEMBL document CHEMBL4368903, “Identification of GSK3186899/DDD853651 as a Preclinical Development Candidate for the Treatment of Visceral Leishmaniasis” (J Med Chem, 2019)
